# Data published in ChEMBL document CHEMBL2331160, “Trimeric hemibastadin congener from the marine sponge Ianthella basta” (J Nat Prod, 2013).
# pIC50: −log10 of the molar value. Active and inactive are the calls of the source. No cut-off for these calls is given here.
# Tests used:
# [1] = target: Focal adhesion kinase 1 (Homo sapiens, UniProt Q05397); experiment: Inhibition of FAK (unknown origin)
# How it was run: (§1)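 Biochemical (cell-free) assay within a panel of 24 protein kinases. Results reported as IC50 values. Procedure as described in earlier work.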
# [2] = target: Hepatocyte growth factor receptor (Homo sapiens, UniProt P08581); experiment: Inhibition of MET (unknown origin); how it was run: as §1
# [3] = target: T1, Aurora kinase A (Homo sapiens, UniProt O14965); experiment: Inhibition of aurora-A (unknown origin); how it was run: as §1
# T1 sequence (O14965 whole entry): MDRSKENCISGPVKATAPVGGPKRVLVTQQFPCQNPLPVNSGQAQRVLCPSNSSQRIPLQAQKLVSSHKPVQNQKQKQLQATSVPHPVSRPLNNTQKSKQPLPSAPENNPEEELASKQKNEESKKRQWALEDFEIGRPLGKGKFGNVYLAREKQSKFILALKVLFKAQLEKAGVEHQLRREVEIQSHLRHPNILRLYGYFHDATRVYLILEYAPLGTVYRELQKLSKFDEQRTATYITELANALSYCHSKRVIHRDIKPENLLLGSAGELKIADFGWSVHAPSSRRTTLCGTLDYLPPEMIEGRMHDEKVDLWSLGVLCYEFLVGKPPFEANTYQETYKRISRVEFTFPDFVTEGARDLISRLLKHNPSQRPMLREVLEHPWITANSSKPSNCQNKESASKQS
# [4] = target: Aurora kinase B (Homo sapiens, UniProt Q96GD4); experiment: Inhibition of aurora-B (unknown origin); how it was run: as §1
# [5] = target: Mitogen-activated protein kinase kinase kinase 8 (Homo sapiens, UniProt P41279); experiment: Inhibition of COT (unknown origin)
# How it was run: (§2)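 Biochemical (cell-free) assay using a panel of 24 protein kinases. The read-out was the IC50.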
# [6] = target: RAC-alpha serine/threonine-protein kinase (Homo sapiens, UniProt P31749); experiment: Inhibition of AKT1 (unknown origin); how it was run: as §1
# [7] = target: Epidermal growth factor receptor (Homo sapiens, UniProt P00533); experiment: Inhibition of EGFR (unknown origin); how it was run: as §1
# [8] = target: Proto-oncogene tyrosine-protein kinase Src (Homo sapiens, UniProt P12931); experiment: Inhibition of SRC (unknown origin); how it was run: as §1
# [9] = target: Insulin-like growth factor 1 receptor (Homo sapiens, UniProt P08069); experiment: Inhibition of IGF1R (unknown origin); how it was run: as §1
# [10] = target: Serine/threonine-protein kinase B-raf (Homo sapiens, UniProt P15056, V600E); experiment: Inhibition of B-RAF V600E mutant (unknown origin); how it was run: as §1
# [11] = target: Insulin receptor (Homo sapiens, UniProt P06213); experiment: Inhibition of INSR (unknown origin); how it was run: as §1
# [12] = target: Vascular endothelial growth factor receptor 2 (Homo sapiens, UniProt P35968); experiment: Inhibition of VEGFR2 (unknown origin); how it was run: as §1
# [13] = target: T2, Serine/threonine-protein kinase PLK4 (Homo sapiens, UniProt O00444); experiment: Inhibition of SAK (unknown origin); how it was run: as §1
# T2 sequence (O00444 whole entry): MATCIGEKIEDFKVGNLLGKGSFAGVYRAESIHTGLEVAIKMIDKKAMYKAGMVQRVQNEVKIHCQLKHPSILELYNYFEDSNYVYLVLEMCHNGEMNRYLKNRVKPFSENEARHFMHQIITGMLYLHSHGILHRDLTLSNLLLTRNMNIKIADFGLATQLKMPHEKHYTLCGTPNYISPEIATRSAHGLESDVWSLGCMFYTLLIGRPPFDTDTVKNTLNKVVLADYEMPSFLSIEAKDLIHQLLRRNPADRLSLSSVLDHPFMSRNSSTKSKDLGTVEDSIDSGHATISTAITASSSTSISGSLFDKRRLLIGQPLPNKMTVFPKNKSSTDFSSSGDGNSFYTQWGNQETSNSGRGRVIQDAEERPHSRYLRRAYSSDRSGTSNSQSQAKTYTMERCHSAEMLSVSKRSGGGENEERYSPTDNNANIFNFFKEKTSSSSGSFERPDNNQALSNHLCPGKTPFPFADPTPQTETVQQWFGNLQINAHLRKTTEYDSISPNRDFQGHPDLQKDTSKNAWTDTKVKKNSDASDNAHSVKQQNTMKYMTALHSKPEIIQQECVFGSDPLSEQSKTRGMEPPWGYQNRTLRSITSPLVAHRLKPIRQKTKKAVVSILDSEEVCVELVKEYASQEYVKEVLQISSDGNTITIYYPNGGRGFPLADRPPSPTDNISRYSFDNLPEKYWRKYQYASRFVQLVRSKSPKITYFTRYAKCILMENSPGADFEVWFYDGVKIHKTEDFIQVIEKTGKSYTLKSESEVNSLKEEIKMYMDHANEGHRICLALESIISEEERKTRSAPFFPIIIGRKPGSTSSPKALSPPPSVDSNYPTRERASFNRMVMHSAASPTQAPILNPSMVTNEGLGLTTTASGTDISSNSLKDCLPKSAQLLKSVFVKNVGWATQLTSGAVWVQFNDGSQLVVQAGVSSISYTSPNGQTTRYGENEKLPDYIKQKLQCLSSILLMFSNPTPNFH
# [14] = target: T3, Receptor-type tyrosine-protein kinase FLT3 (Homo sapiens, UniProt P36888); experiment: Inhibition of FLT3 (unknown origin); how it was run: as §2
# T3 sequence (P36888 whole entry): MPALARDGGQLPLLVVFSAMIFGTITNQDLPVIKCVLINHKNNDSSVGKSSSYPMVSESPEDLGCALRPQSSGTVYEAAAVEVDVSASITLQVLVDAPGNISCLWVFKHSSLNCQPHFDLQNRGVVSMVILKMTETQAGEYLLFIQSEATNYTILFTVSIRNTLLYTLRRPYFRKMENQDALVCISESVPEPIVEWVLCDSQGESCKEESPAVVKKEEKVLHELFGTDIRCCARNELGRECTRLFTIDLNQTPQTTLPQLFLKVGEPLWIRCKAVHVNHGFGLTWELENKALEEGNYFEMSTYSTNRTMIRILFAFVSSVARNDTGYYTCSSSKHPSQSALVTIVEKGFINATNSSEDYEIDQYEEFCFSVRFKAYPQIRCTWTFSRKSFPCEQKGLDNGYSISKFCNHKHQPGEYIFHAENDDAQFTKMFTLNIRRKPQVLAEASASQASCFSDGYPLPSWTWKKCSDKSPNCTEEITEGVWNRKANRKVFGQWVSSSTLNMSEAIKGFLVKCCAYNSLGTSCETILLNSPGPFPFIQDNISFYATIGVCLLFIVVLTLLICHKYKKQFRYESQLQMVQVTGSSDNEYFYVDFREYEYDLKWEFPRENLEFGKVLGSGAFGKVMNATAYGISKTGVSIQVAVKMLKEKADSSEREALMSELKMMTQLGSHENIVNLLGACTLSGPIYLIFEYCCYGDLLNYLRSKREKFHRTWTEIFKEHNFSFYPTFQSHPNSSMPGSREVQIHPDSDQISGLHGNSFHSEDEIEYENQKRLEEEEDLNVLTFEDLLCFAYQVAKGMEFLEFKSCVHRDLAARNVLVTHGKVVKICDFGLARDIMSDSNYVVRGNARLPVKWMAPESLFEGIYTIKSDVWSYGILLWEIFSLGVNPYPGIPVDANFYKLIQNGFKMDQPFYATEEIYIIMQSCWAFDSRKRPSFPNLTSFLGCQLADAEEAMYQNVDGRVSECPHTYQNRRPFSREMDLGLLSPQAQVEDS
# [15] = target: Vascular endothelial growth factor receptor 3 (Homo sapiens, UniProt P35916); experiment: Inhibition of VEGFR3 (unknown origin); how it was run: as §1
# [16] = target: Receptor tyrosine-protein kinase erbB-2 (Homo sapiens, UniProt P04626); experiment: Inhibition of ERBB2 (unknown origin); how it was run: as §1
# [17] = target: T4, NUAK family SNF1-like kinase 1 (Homo sapiens, UniProt O60285); experiment: Inhibition of ARK5 (unknown origin); how it was run: as §1
# T4 sequence (O60285 whole entry): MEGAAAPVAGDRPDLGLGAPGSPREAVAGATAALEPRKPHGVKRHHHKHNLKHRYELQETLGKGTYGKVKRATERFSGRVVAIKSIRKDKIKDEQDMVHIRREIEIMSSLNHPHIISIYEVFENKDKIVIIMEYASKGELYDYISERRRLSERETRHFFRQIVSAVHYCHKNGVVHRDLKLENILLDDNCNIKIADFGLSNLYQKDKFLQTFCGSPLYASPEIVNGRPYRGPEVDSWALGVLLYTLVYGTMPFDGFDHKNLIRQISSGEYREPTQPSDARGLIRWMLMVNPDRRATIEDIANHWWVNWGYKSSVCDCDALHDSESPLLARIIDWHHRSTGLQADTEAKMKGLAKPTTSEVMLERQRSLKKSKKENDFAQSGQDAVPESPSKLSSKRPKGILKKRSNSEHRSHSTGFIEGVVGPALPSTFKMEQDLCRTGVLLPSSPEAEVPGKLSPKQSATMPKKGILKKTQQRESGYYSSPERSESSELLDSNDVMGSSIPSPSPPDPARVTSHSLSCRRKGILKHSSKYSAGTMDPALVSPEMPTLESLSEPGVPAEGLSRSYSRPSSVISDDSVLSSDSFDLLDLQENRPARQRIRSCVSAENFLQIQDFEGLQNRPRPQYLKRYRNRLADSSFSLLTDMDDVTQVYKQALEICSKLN
# [18] = tested on: L5178Y; experiment: Cytotoxicity against mouse L5178Y cells assessed as inhibition of cell proliferation by MTT assay; format: functional, cell-based
# [19] = target: Angiopoietin-1 receptor (Homo sapiens, UniProt Q02763); experiment: Inhibition of TIE2 (unknown origin); how it was run: as §1
# [20] = target: Cyclin-dependent kinase 2/cyclin A (Homo sapiens, UniProt P24941); experiment: Inhibition of CDK2/cyclin-A (unknown origin); format: protein-complex assay; how it was run: as §1
# [21] = target: Serine/threonine-protein kinase PLK1 (Homo sapiens, UniProt P53350); experiment: Inhibition of PLK1 (unknown origin); how it was run: as §1
# [22] = target: Casein kinase II subunit alpha (Homo sapiens, UniProt P68400); experiment: Inhibition of CK2-alpha1 (unknown origin); how it was run: as §1
# [23] = target: Cyclin-dependent kinase 4/cyclin D1 (Homo sapiens, UniProt P11802); experiment: Inhibition of CDK4/cyclin-D1 (unknown origin); format: protein-complex assay; how it was run: as §1
# [24] = target: Platelet-derived growth factor receptor beta (Homo sapiens, UniProt P09619); experiment: Inhibition of PDGFR-beta (unknown origin)
# [25] = target: Ephrin type-B receptor 4 (Homo sapiens, UniProt P54760); experiment: Inhibition of EPHB4 (unknown origin); how it was run: as §1
# Sequence of Cyclin-dependent kinase 4/cyclin D1 (P11802 whole entry): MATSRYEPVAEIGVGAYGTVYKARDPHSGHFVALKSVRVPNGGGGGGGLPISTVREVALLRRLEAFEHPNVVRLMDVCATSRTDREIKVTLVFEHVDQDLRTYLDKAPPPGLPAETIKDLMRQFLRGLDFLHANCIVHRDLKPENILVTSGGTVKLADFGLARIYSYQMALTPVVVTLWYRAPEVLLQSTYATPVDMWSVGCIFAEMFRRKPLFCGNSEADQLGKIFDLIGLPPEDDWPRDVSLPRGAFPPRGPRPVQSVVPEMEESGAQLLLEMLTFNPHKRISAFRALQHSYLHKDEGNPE
# Sequence of Cyclin-dependent kinase 4/cyclin D1 (P24385 whole entry, further chain): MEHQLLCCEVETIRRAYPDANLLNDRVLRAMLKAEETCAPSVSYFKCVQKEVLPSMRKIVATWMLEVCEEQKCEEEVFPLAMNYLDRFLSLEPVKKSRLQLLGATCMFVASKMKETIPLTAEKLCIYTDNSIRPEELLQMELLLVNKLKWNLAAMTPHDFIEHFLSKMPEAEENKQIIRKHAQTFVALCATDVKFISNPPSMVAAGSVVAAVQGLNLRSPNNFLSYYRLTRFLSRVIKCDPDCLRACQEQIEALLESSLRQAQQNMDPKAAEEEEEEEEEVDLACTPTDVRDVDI
# Sequence of Aurora kinase B (Q96GD4 whole entry): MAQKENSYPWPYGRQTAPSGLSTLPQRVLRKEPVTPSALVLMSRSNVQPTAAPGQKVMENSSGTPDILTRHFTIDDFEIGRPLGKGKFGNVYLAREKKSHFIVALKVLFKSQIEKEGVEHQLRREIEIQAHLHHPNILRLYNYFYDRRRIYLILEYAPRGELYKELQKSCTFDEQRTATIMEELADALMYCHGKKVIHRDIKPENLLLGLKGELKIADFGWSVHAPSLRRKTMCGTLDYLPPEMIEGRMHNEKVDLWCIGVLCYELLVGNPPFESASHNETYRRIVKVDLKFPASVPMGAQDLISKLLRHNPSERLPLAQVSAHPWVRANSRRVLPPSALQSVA
# Sequence of Epidermal growth factor receptor (P00533 whole entry): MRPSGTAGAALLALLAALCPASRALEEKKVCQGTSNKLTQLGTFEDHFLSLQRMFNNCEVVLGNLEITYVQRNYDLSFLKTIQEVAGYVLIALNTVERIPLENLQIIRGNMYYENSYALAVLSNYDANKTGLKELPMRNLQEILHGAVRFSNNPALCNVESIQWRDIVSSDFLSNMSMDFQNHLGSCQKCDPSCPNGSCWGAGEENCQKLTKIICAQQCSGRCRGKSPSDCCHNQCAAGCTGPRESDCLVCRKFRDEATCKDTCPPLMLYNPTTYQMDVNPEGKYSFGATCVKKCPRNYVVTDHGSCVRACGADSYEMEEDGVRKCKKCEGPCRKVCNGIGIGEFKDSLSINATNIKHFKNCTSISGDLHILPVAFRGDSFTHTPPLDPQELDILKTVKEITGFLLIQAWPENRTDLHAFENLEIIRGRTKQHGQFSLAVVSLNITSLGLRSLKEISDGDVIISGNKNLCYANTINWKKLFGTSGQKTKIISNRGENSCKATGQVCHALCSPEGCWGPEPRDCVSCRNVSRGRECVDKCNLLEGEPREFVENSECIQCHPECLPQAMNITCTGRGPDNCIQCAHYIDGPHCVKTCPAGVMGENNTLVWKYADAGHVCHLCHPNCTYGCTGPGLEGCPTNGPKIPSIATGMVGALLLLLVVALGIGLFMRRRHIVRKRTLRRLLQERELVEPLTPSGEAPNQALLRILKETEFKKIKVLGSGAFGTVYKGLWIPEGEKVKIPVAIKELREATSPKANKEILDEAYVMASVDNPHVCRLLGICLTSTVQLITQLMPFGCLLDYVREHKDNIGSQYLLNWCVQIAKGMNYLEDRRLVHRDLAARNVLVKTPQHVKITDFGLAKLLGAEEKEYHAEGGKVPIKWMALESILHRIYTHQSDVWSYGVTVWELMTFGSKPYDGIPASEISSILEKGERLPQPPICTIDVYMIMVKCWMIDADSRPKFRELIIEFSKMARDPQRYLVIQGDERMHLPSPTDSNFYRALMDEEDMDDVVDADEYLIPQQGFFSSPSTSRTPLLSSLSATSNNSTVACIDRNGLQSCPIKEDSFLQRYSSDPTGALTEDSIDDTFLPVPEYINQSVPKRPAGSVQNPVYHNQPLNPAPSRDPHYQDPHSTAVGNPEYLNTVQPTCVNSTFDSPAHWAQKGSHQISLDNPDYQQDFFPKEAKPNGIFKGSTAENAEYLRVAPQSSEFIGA
# Sequence of Receptor tyrosine-protein kinase erbB-2 (P04626 whole entry): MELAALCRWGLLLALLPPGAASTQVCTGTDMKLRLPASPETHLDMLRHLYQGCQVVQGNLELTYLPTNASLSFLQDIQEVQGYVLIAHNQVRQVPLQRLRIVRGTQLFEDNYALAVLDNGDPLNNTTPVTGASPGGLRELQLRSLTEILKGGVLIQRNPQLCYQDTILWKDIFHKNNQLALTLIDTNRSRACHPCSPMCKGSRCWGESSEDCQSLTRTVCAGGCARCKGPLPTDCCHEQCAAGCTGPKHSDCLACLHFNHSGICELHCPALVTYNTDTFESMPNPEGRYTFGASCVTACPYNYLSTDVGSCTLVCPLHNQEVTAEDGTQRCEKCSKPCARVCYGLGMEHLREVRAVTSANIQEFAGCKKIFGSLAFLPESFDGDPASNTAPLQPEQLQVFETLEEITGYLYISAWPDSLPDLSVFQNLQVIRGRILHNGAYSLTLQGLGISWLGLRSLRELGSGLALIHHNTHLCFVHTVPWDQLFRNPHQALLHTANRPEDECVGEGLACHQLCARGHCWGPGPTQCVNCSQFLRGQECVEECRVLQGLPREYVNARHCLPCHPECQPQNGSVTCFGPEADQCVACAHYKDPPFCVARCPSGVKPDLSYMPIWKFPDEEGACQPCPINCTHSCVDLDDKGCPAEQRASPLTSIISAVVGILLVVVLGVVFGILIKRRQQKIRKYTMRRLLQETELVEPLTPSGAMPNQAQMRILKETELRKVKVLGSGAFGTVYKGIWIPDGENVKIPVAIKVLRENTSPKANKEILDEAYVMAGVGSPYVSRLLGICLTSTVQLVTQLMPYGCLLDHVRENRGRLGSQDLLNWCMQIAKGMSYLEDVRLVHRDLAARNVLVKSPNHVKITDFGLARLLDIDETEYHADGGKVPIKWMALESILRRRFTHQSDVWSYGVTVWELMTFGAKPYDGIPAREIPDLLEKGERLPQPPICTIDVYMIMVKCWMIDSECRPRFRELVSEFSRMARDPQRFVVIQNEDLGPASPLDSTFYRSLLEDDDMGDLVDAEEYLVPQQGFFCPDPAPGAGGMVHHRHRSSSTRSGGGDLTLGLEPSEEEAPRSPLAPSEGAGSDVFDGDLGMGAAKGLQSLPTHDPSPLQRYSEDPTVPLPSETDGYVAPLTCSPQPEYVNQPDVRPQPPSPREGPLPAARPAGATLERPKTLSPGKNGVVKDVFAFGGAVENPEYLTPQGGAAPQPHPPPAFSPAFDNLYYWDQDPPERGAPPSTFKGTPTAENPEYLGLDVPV
# Sequence of Mitogen-activated protein kinase kinase kinase 8 (P41279 whole entry): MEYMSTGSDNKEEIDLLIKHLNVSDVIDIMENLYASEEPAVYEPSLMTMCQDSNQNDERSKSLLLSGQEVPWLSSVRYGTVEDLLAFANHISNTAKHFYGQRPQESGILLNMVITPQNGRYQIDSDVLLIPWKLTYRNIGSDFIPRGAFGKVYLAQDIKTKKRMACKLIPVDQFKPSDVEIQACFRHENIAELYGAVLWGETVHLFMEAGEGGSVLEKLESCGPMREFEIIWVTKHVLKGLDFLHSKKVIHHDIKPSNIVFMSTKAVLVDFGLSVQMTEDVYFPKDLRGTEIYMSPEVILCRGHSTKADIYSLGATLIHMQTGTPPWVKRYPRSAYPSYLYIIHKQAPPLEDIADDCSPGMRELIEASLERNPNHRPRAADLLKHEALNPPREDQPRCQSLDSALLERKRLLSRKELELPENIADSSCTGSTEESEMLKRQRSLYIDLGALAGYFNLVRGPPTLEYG
# Sequence of Proto-oncogene tyrosine-protein kinase Src (P12931 2-536 limits assumed): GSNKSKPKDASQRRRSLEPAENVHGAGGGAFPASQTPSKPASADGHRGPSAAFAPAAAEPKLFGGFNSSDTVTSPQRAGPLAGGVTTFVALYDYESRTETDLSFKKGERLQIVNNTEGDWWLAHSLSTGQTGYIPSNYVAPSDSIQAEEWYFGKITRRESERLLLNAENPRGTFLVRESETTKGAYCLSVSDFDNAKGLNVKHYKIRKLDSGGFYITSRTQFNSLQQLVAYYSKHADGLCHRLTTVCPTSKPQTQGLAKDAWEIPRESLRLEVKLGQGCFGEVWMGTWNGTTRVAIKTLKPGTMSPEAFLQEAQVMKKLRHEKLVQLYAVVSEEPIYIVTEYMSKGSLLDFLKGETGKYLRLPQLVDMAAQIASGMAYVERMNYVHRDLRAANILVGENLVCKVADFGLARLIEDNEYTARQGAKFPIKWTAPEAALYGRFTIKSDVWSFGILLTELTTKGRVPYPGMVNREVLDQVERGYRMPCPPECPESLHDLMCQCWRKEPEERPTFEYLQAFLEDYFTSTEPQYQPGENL
# Sequence of Serine/threonine-protein kinase PLK1 (P53350 whole entry): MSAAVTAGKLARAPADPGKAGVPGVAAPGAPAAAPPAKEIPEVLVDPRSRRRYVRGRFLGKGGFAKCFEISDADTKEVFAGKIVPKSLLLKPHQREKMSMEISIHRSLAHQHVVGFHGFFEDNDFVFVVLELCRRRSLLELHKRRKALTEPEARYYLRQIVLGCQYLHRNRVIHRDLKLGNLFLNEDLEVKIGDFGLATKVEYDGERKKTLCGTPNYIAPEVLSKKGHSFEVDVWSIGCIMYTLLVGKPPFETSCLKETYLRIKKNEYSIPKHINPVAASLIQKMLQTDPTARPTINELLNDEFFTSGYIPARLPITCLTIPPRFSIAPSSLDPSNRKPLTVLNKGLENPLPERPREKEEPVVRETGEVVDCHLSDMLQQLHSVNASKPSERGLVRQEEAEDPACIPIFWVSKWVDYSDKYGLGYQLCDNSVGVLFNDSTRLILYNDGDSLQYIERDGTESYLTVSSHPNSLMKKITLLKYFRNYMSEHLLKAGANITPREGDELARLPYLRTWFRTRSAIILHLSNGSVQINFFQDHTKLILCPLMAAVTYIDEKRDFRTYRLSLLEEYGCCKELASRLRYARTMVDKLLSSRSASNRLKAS
SMILES,pIC50 [1],pIC50 [2],pIC50 [3],pIC50 [4],pIC50 [5],pIC50 [7],pIC50 [8],pIC50 [9],pIC50 [10],pIC50 [11],pIC50 [12],pIC50 [13],pIC50 [14],pIC50 [15],pIC50 [16],pIC50 [17],pIC50 [19],pIC50 [23],pIC50 [18],also measured
O=C(NCCc1ccc(O)c(Br)c1)/C(Cc1cc(Br)c(O)c(-c2cc(C/C(=N/O)C(=O)NCCc3ccc(O)c(Br)c3)cc(Br)c2O)c1)=N\O [BASTADIN 3],5.68,5.96,7.00,6.30,5.80,5.89,5.72,5.64,5.57,5.54,5.92,5.39,5.62,5.55,5.68,5.74,6.10,5.82,,pIC50 [6]: 5.72; inhibition [18]: inactive; pIC50 [20]: 5.80; pIC50 [21]: 5.41; pIC50 [22]: 5.39
O=C1NCCc2cc(Br)c(O)c(c2)Oc2c(Br)cc(cc2Br)CCNC(=O)/C(=N/O)Cc2cc(Br)c(O)c(c2)Oc2c(Br)cc(cc2Br)C/C1=N\O [BASTADIN 6],,,5.77,5.54,5.32,5.70,,,,,,,5.28,,5.15,,,5.44,5.82,
O=C1N/C=C/c2ccc(c(Br)c2)Oc2cc(cc(Br)c2O)CCNC(=O)/C(=N/O)Cc2ccc(c(Br)c2)Oc2cc(cc(Br)c2O)C/C1=N\O [BASTADIN 7],5.14,5.55,5.41,5.59,5.48,5.82,5.70,5.77,5.36,5.36,5.89,5.72,5.54,5.49,5.55,5.49,5.74,5.59,5.28,pIC50 [24]: 4.99; pIC50 [25]: 5.11
